ChEMBL document CHEMBL5661979, “Pharmacological inhibition of BMK1 suppresses tumor growth through promyelocytic leukemia protein” (Cancer Cell, 2010)

Assays:
[1] = molecular target: Dual specificity protein kinase TTK (Homo sapiens) (UniProt P33981); test: Inhibition of TTK (unknown origin) assessed as remaining activity at 10 uM by ATP-competition binding assay relative to control
[2] = molecular target: Ribosomal protein S6 kinase alpha-3 (Homo sapiens, UniProt P51812); test: Inhibition of RSK2 domain 2 in human HeLa cells lysate pre incubated for 15 mins followed by ATP acyl phosphate probe addition and measured after 10 mins by LC-MS/MS analysis; assay type: subcellular
[3] = molecular target: Serine/threonine-protein kinase Chk2 (Homo sapiens, UniProt O96017); test: Inhibition of CHK2 in human HeLa cells lysate pre incubated for 15 mins followed by ADP acyl phosphate probe addition and measured after 10 mins by LC-MS/MS analysis; assay type: subcellular
[4] = molecular target: 3-phosphoinositide-dependent protein kinase 1 (Homo sapiens, UniProt O15530); test: Inhibition of PDK1 in human HeLa cells lysate pre incubated for 15 mins followed by ADP acyl phosphate probe addition and measured after 10 mins by LC-MS/MS analysis; assay type: subcellular
[5] = molecular target: T1, Mitogen-activated protein kinase kinase kinase kinase 2 (Homo sapiens) (UniProt Q12851); test: Inhibition of GCK in human HeLa cells lysate at 10 uM pre incubated for 15 mins followed by ADP acyl phosphate probe addition and measured after 10 mins by LC-MS/MS analysis relative to control; assay type: subcellular; settings: time 25.0 min
T1 sequence (whole entry): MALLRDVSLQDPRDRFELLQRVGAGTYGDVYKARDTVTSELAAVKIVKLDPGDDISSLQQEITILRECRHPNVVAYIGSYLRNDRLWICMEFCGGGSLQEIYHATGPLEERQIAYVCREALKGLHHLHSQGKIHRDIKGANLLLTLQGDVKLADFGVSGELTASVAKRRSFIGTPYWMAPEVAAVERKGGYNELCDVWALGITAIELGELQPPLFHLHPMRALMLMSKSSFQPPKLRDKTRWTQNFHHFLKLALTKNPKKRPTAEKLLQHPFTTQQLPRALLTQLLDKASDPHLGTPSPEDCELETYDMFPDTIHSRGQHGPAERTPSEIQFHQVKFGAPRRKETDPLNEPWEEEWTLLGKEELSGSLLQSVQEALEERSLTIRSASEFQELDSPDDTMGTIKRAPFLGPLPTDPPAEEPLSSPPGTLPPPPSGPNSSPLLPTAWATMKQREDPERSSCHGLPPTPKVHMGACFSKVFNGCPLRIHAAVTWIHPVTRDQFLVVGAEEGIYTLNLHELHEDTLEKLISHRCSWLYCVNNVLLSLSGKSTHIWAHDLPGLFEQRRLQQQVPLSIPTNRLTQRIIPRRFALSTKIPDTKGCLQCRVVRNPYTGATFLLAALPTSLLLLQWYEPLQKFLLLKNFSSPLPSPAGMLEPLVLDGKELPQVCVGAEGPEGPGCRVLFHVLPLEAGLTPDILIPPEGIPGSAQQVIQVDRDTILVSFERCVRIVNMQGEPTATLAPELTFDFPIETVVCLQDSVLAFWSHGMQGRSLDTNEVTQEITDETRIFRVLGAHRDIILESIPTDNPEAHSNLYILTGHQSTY

[6] = molecular target: Mitogen-activated protein kinase kinase kinase 1 (Homo sapiens, UniProt Q13233); test: Inhibition of MAP3K1 in human HeLa cells lysate at 10 uM pre incubated for 15 mins followed by ADP acyl phosphate probe addition and measured after 10 mins by LC-MS/MS analysis relative to control; assay type: subcellular; settings: time 25.0 min
[7] = molecular target: Glycogen synthase kinase-3 beta (Homo sapiens, UniProt P49841); test: Inhibition of GSK3B isoform 2 in human HeLa cells lysate at 2 uM pre incubated for 15 mins followed by ADP acyl phosphate probe addition and measured after 10 mins by LC-MS/MS analysis relative to control; assay type: subcellular; settings: time 25.0 min
[8] = Inhibition of CDK5/PRKX/PRKY in human HeLa cells lysate at 2 uM pre incubated for 15 mins followed by ADP acyl phosphate probe addition and measured after 10 mins by LC-MS/MS analysis relative to control; settings: 25 min, condition cancer
Method in brief: (§1)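 KiNativ profiling in HeLa lysate (5 mg/mL total protein). Lysate incubated 15 min with inhibitor at 50, 10, 2, 0.8 or 0 μM. ATP or ADP acylphosphate probe then added (5 μM final) and reacted 10 min. Reaction stopped with urea and analysed by targeted MS, using up to four fragment ions per kinase peptide-probe conjugate. % inhibition taken against untreated lysate. Run in duplicate.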

[9] = molecular target: Cyclin-dependent kinase 2 (Homo sapiens, UniProt P24941); test: Inhibition of CDK2 K2 site in human HeLa cells lysate at 2 uM pre incubated for 15 mins followed by ADP acyl phosphate probe addition and measured after 10 mins by LC-MS/MS analysis relative to control; assay type: subcellular; settings: time 25.0 min; method in brief: as §1
[10] = molecular target: RPS6KA1/RPS6KA2/RPS6KA3 (Homo sapiens, UniProt P51812+Q15349+Q15418); test: Inhibition of RSK1/2/3 in human HeLa cells lysate at 50 uM pre incubated for 15 mins followed by ATP acyl phosphate probe addition and measured after 10 mins by LC-MS/MS analysis relative to control; assay type: subcellular; settings: time 25.0 min
[11] = molecular target: Casein kinase I isoform alpha (Homo sapiens, UniProt P48729); test: Inhibition of CK1alpha in human HeLa cells lysate at 50 uM pre incubated for 15 mins followed by ATP acyl phosphate probe addition and measured after 10 mins by LC-MS/MS analysis relative to control; assay type: subcellular; settings: time 25.0 min
[12] = molecular target: Ribosomal protein S6 kinase beta-1 (Homo sapiens, UniProt P23443); test: Inhibition of P70S6K in human HeLa cells lysate at 50 uM pre incubated for 15 mins followed by ATP acyl phosphate probe addition and measured after 10 mins by LC-MS/MS analysis relative to control; assay type: subcellular; settings: time 25.0 min
[13] = molecular target: Glycogen synthase kinase-3 alpha (Homo sapiens, UniProt P49840); test: Inhibition of GSK3A in human HeLa cells lysate at 2 uM pre incubated for 15 mins followed by ATP acyl phosphate probe addition and measured after 10 mins by LC-MS/MS analysis relative to control; assay type: subcellular; settings: time 25.0 min
[14] = molecular target: T2, EKC/KEOPS complex subunit TP53RK (Homo sapiens) (UniProt Q96S44); test: Inhibition of PRPK in human HeLa cells lysate at 2 uM pre incubated for 15 mins followed by ATP acyl phosphate probe addition and measured after 10 mins by LC-MS/MS analysis relative to control; assay type: subcellular; settings: time 25.0 min
T2 sequence (whole entry): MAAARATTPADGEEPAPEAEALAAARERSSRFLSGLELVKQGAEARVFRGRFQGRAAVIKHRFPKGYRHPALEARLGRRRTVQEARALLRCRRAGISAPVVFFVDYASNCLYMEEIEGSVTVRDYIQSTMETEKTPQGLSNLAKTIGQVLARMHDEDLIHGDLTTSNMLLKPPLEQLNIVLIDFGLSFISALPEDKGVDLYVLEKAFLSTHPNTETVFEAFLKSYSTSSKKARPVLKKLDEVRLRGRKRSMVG

[15] = Toxicity in C57Bl/6 mouse assessed as effect on injection site at 50 mg/kg, ip for 14 days; assay type: organism-based; settings: in vivo, 336 h, time 14 day
[16] = Plasma concentration in C57Bl/6 mouse at 50 mg/kg, ip administered for 13 day and measured 8 hr post last dose by LC-MS/MS analysis; assay type: ADME, organism-based

Sequence of RPS6KA1/RPS6KA2/RPS6KA3 (P51812 whole entry, looked up, canonical isoform): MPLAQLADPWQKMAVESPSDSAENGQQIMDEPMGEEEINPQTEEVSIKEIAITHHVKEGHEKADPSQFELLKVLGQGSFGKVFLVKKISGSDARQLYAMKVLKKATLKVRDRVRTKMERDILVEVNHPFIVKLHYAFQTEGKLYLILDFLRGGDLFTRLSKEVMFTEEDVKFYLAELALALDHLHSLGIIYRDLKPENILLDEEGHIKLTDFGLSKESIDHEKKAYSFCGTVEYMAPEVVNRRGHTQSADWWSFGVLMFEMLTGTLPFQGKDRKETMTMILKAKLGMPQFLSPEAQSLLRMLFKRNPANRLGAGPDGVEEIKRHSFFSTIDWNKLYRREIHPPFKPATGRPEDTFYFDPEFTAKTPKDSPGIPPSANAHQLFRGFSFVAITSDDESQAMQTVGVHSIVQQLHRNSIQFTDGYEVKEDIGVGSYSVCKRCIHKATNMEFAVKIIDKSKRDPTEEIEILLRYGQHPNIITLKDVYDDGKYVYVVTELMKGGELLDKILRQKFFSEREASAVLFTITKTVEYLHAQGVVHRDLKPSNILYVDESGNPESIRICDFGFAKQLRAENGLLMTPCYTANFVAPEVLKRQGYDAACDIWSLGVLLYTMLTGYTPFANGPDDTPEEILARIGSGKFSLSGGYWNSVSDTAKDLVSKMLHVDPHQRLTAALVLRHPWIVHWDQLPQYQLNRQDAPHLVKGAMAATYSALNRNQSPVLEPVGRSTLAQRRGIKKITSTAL
Sequence of RPS6KA1/RPS6KA2/RPS6KA3 (Q15349 whole entry, looked up, canonical isoform): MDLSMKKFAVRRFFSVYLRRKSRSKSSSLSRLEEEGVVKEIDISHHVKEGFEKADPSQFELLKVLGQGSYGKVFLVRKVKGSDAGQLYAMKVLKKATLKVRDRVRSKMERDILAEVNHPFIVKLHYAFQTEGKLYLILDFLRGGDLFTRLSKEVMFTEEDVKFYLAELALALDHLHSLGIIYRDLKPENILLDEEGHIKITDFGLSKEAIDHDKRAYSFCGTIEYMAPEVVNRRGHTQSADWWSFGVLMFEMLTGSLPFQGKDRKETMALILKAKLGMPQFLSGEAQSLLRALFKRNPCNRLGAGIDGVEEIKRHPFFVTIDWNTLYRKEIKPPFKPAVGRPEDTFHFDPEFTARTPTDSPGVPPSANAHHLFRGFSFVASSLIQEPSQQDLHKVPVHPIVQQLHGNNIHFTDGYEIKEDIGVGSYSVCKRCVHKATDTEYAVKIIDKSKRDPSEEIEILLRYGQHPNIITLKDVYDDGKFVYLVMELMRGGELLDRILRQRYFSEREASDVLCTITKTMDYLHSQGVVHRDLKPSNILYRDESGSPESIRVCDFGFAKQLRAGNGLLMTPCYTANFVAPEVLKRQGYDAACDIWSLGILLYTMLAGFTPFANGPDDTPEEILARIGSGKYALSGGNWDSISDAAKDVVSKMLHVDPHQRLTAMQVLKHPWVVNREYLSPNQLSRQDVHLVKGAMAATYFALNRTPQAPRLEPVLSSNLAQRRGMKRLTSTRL
Sequence of RPS6KA1/RPS6KA2/RPS6KA3 (Q15418 whole entry, looked up, canonical isoform): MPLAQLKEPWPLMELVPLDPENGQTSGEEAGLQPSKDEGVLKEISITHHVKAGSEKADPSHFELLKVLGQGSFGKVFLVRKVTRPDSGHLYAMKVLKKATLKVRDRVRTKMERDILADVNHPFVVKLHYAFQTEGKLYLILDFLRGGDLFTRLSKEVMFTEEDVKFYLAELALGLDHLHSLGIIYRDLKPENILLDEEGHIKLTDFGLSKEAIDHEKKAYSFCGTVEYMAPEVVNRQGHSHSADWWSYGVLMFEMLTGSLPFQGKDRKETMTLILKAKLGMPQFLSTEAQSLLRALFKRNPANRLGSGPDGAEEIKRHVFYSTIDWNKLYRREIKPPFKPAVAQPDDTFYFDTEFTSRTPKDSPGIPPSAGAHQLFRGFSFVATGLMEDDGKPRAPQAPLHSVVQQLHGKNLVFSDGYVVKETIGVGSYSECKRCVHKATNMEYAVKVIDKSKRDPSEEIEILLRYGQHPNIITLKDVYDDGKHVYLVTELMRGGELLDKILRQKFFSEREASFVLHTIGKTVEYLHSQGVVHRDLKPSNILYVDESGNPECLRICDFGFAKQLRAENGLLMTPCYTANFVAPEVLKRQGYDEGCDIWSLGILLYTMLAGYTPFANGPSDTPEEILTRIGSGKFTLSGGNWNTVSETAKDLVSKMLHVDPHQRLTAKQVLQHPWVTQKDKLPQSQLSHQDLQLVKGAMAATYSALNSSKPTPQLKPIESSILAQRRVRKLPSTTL
Sequence of Ribosomal protein S6 kinase alpha-3 (P51812 whole entry, the tested form may be a part): as the sequence (P51812 whole entry, looked up, canonical isoform) above
Sequence of 3-phosphoinositide-dependent protein kinase 1 (O15530 whole entry): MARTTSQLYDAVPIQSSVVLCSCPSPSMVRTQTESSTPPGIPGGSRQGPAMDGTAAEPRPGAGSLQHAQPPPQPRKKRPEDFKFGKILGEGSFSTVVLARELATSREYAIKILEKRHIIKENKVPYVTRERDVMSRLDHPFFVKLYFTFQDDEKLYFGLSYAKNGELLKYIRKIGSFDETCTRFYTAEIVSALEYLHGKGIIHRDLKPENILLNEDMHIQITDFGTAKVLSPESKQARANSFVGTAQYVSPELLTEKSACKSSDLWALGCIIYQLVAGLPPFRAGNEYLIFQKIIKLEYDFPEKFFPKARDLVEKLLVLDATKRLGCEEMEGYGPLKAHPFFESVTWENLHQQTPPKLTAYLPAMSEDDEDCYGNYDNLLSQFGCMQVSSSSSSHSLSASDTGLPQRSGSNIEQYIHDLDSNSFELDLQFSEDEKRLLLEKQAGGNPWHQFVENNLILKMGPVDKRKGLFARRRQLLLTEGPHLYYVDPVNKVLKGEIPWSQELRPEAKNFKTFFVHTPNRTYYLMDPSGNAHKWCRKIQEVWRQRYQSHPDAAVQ
Sequence of Glycogen synthase kinase-3 beta (P49841 whole entry, looked up, canonical isoform): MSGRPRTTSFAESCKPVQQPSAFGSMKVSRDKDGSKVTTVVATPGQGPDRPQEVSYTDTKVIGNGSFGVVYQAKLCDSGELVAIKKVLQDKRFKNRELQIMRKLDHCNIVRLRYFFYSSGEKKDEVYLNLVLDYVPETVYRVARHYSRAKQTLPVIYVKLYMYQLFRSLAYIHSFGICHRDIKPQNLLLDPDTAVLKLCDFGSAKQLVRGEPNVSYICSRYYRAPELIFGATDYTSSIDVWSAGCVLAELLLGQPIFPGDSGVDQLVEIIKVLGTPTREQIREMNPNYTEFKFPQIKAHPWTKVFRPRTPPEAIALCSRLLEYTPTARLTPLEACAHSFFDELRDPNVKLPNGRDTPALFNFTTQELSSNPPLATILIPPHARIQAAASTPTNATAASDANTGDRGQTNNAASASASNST
Sequence of Ribosomal protein S6 kinase beta-1 (P23443 whole entry, looked up): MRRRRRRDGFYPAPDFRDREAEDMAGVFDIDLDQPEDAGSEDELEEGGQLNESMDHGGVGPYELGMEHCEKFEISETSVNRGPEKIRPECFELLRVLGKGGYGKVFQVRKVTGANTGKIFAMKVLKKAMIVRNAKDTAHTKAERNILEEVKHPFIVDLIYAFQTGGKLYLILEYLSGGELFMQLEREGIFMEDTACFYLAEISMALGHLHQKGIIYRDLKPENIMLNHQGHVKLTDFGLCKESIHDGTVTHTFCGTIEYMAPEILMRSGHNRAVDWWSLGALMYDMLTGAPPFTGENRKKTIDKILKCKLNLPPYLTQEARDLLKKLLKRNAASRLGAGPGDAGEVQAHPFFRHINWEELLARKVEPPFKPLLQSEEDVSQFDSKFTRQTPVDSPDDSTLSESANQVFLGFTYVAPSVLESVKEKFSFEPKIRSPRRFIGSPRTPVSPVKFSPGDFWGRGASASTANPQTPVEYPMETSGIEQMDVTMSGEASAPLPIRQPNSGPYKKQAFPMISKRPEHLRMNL
Sequence of Glycogen synthase kinase-3 alpha (P49840 2-483 limits assumed): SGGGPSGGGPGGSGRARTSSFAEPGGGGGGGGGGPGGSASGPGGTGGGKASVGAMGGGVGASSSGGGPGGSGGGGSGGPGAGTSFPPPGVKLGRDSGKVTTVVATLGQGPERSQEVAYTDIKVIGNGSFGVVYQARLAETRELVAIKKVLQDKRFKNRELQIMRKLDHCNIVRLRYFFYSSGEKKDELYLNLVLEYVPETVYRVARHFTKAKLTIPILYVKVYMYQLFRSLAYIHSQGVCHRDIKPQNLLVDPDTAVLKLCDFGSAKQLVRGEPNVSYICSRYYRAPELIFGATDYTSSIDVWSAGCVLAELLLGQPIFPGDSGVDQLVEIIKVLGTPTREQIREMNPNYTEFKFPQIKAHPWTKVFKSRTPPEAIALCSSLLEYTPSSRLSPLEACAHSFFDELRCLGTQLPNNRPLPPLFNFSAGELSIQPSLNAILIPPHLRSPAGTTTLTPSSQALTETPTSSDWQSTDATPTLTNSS
Sequence of Casein kinase I isoform alpha (P48729 2-337 limits assumed): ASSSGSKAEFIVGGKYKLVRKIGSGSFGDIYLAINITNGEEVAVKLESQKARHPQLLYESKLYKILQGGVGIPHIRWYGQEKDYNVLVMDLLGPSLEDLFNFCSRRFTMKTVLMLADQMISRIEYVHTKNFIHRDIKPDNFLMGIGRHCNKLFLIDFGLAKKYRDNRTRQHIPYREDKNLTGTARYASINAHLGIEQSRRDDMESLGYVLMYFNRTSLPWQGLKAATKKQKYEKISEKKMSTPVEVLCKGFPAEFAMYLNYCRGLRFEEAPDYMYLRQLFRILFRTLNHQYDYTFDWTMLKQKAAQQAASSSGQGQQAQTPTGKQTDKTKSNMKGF

With CCOc1cc(N2CCC(O)CC2)ccc1Nc1ncc2c(n1)N(C)c1ccccc1C(=O)N2C the Activity [1] was 19%, the IC50 [2] was 49 µM and the IC50 [3] was > 50 µM. The IC50 [4] was > 50 µM, the inhibition [5] was -8.4% and the inhibition [6] was 15.9%. It also gave an inhibition [7] of 18.5%, an inhibition at 2 µM [8] of 9.4% and an inhibition [9] of 9.8%. It also gave an inhibition [10] of 0.9%, an inhibition [11] of 0.1% and an inhibition [12] of -3.8%. The inhibition [13] was -5.5%, the inhibition [14] was 10.2% and the Activity [15] was “Non-Toxic”. The concentration at 312 h [16] was 11.1 µM.
